Compound activity as filed in PubChem BioAssay.
HTR1A agonist = activates the human 5-HT1a serotonin receptor. activation, % at 10 µM. CHO 5-HT1a Ga15 NFAT-bla reporter, FRET ratio; 0% basal, 100% maximal reference agonist. P08908. actives 0.56% (n = 65,000);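 active means activation above the screen-wide mean activation plus 3 SD, cut at about 19% in these data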;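 further: 0% = DMSO wells and 100% = 5-CT at EC100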
Target sequence (P08908 whole entry, looked up): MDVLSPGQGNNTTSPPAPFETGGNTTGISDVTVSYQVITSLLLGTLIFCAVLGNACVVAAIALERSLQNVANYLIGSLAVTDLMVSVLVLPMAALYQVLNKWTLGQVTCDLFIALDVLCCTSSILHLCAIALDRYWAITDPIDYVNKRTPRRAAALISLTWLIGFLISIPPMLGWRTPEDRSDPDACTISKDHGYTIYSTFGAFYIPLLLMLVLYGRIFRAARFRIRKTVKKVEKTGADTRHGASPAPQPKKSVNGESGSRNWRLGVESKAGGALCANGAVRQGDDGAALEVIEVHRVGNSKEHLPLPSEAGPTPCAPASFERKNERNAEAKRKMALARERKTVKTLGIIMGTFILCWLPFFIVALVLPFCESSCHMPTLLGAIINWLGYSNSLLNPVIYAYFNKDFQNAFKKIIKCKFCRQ
S1P1 ag-PAM = agonists and agonism potentiators of human S1P1 receptor. activation, % at 9.5 µM. S1P1 CRE-bla cells, forskolin, beta-lactamase FRET, potentiator mode; S1P1 agonist co-added at EC20, 2 nM; 100% = saturating reference agonist, 0% = basal. actives 0.57% (n = 56,000);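 active means activation above a cutoff set at the mean activation of all tested compounds plus 3 SD, cut at about 54% in these data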;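 further: forskolin at 4 µM as EC80 and the EC20 agonist is SEW2871; 100% = SEW2871 at its EC100 plus forskolin at EC80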
5HT1E antag = 5-HT1E (human) receptor antagonism. inhibition, % at 6 µM. CHO 5-HT1E Ga15 NFAT-bla reporter, FRET, antagonist. actives 0.99% (n = 65,000). P28566;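 active means inhibition above a set limit, the mean inhibition across every tested compound plus 3 SD, cut at about 29% in these data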;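 further: signal is the 460 over 535 nm emission ratio of beta-lactamase substrate; 0% = agonist plus DMSO wells and 100% = wells without agonist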
S1P3 agonist = agonists of human S1P3 receptor; Q99500; S1P3 NFAT-BLA reporter cells, agonism, FRET ratio; relative to 1 µM S1P, basal subtracted; activation, % at 4.5 µM; actives 0.1% (n = 60,000); AID 373;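 active means activation above the screen-wide mean plus 3 SD, cut at about 4.5% in these data, passing the limit was not always enough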
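Measure – % activation relative to 1 µM S1P (100%), per plate · System – stable CHO line with human S1P3, Gα16, NFAT-BLA reporter · Timing – cells plated overnight, compound 4 h 37 °C, substrate 2 h RT · Technique – fluorescent BLA substrate, ex 405 nm, em 460/535 nm ratio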
HTR1E agonist = agonists of human 5-HT1E serotonin receptor | P28566 | CHO 5-HT1E Ga15 NFAT-bla reporter, FRET; 0% DMSO wells, 100% control agonist wells | activation, % at 6 µM | actives 0.69% (n = 65,000) | AID 574;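 active means activation above a set limit, the screen-wide mean activation plus 3 SD, cut at about 8.5% in these data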;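 further: 100% = positive control agonist at 1 µM giving full maximal response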
5-HT1A blocker = antagonists of human 5-HT1a serotonin receptor; CHO 5-HT1a Ga15 NFAT-bla reporter, antagonist mode; inhibition, % at 10 µM; actives 0.68% (n = 62,000); AID 612;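 active means inhibition above the mean of all tested compounds plus 3 SD, cut at about 43% in these data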;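 further: receptor stimulated by 5-CT agonist at 100 nM near EC80; beta-lactamase reporter measured by ratiometric fluorescence of a cleavable substrate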
The depositor's hits bear a star; x = no result given. The list is not random: actives were taken first. Their share in the collection is about 3%.

SMILES	HTR1A agonist	S1P1 ag-PAM	5HT1E antag	S1P3 agonist	HTR1E agonist	5-HT1A blocker
CCCCOC(=O)C1Cc2ccccc2C(=O)O1 (stereo not drawn)	-3	x	-6	0	0	7
Clc1ccccc1N1CCN(c2ncnc3nc[nH]c23)CC1	66*	0	28	-2	0	-5
CNc1nn(-c2cccc(Cl)c2)nc1N	-3	8	3	-1	-1	10
CCOC(=O)c1c(N)c(C#N)cn1-c1ccccc1	-2	-14	6	0	0	-5
c1ccc(N=P(c2nc3ccccc3o2)(N2CCOCC2)N2CCOCC2)cc1	-3	-2	-12	0	1	11
O=C(Cc1c(C(=O)O)[nH]c2ccc(Cl)cc12)Nc1ccc2c(c1)OCCO2	-1	-22	-3	-1	-1	7
c1ccc(Cc2nc(-c3ccccn3)no2)cc1	1	-18	3	-1	-1	-5
Fc1cc(Br)ccc1Nc1nc2ccccc2n2nnnc12	3	-29	-11	-1	15*	-16
Cn1c(=O)[nH]c(=O)c2c1nc(SCC(O)CO)n2Cc1ccccc1Cl (stereo not drawn)	1	-12	-14	0	1	-22
COc1cccc(OC)c1OCC(O)CN1CCN(c2ccccc2)CC1 (stereo not drawn)	-2	-18	-1	0	2	45*
CCOC(=O)c1cnc2c(OC)cccc2c1N1CCN(c2ccccc2OC)CC1	2	-22	2	-2	9.1*	38
O=C(c1cc(-c2cccnc2)nc2ccc(Br)cc12)N1CCC2(CC1)OCCO2	0	11	4	-1	0	-3
CCOc1ccc2cc(S(=O)(=O)N3CCOCC3)ccc2c1	2	x	-6	-1	8.7*	-9
COCC(C)NC(=O)CCS(=O)(=O)c1nc(-c2ccc(OC)cc2)cc(C(F)(F)F)n1 (stereo not drawn)	4	16	8	-1	0	39
COc1ccc(CNC(=O)C2CCN(S(=O)(=O)c3cccc4cccnc34)CC2)cc1	0	-12	-12	0	0	2
O=C(Nc1ncnc2c1CCC2)C12CC3CC(CC(C3)C1)C2	40*	-2	16	-1	0	2
COC(=O)c1cn(C(=O)c2ccco2)c2ccccc12	-2	-9	-5	-2	0	-5
CCOC(=O)/C=C1\NC(C)(C)Cc2cc(OC)c(O)cc21	-4	-6	7	1	1	-6
C=CCNC(=O)C1CC(=O)N(c2ccc(OCC(=O)Nc3ccccc3)cc2)C1 (stereo not drawn)	2	2	2	-1	-1	-2
CC1=C(C(=O)OCc2ccccc2)C(c2ccc(N3CCOCC3)cc2)NC(=O)N1 (stereo not drawn)	0	-26	8	0	0	-5
Cc1nnc(NC(=O)c2cc3n(n2)C(C(F)(F)F)CC(C2CC2)N3)s1 (stereo not drawn)	0	35	7	0	0	-3
CN1CCCC(OC(=O)c2cc(Cl)ccc2Cl)C1 (stereo not drawn)	1	2	1	-1	13*	-3
O=C(Nc1ccc(S(=O)(=O)NCc2ccco2)cc1)c1ccc2ccccc2n1	-1	96*	4	0	0	49*
COC(=O)C(C)Sc1nc2c(c(=O)n1-c1ccccc1)SCC2 (stereo not drawn)	36*	x	5	x	-1	-10
N/C(=N\c1nc2c(c(=O)[nH]1)CCCC2)Nc1ccccc1	-4	65*	2	0	1	-5
SMILES	HTR1A agonist	S1P1 ag-PAM	5HT1E antag	S1P3 agonist	HTR1E agonist	5-HT1A blocker
COc1cccc(-c2cc(C(=O)Nc3ccccc3SC)no2)c1	-4	89*	12	-1	0	6
Cc1oc2nc(SCCCC(=O)NCCO)nc(N)c2c1C	0	3	-6	0	0	-10
Cc1cccc(OCc2nc(C#N)c(NCc3ccc4c(c3)OCO4)o2)c1	-1	x	6	x	0	43*
CCNc1nc(N)c(C(=O)c2ccc(Cl)s2)s1	1	47	23	-2	0	56*
O=C(CN1C(=O)CSC1=O)Nc1ccccc1N1CCOCC1	-4	2	8	-1	10*	8
CCc1nnc(NC(=O)CCN2C(=O)c3ccccc3S2(=O)=O)s1	1	2	-3	0	0	-1
Cc1cc(NC(=O)CN2CCN(c3ccccc3F)CC2)nc2c1c(=O)oc1ccccc12	-3	4	1	-1	0	-7
O=C(NCc1ccco1)C(c1cccs1)N(C(=O)C1COc2ccccc2O1)c1cccc(O)c1 (stereo not drawn)	-3	9	-4	-1	0	16
CCOC(=O)c1oc2ccccc2c1NC(=O)c1cccc(OC)c1OC	-2	-52	34*	0	0	33
CCOC(=O)CSc1nc2c(sc(=S)n2Cc2ccco2)c(=O)n1-c1ccc(F)cc1	0	x	11	x	0	50*
Cc1ccc(-n2c(=O)c(C#N)cc3c(=O)n4ccccc4nc32)cc1	30*	-11	-6	4	8	-25
O=C(CN1CCC(C(=O)c2ccc(Cl)cc2)CC1)Nc1ccc2c(c1)OCCO2	0	23	3	-1	0	-1
COc1ccc(C2C(C(=O)NCCN3CCOCC3)c3ccccc3C(=O)N2C2CCCCC2)cc1 (stereo not drawn)	-3	-24	-1	-2	1	0
O=C(Nc1ccc(N2CCOCC2)c(Cl)c1)c1cccc(F)c1	-3	88*	5	-1	0	2
CC1=C(C(=O)NCCN2CCN(C)CC2)C2(CCC(C)CC2)OC1=O (stereo not drawn)	-1	6	3	-1	0	4
COC(=O)c1ccc(CSc2nc(C)nc3c2c(=O)n(C)c(=O)n3C)o1	-4	-26	5	-1	1	-14
CC(=O)N(C)c1ccc(NS(=O)(=O)Cc2ccccc2)cc1	69*	6	1	-1	0	-7
CN(C)c1ccc(/C(=N\O)c2ccccc2)cc1	-5	-9	1	-1	0	-3
COc1ccccc1N1CCN(C(=O)CN(c2ccccc2OC)S(=O)(=O)c2ccccc2)CC1	0	3	-8	-1	0	-3
O=C(O)c1ccc(COc2c(F)c(F)c(F)c(F)c2F)o1	0	-6	7	-2	0	x
O=C(CSc1ccc2nnc(-c3ccc(Cl)cc3)n2n1)N1CCN(c2ccccc2)CC1	0	-17	2	-1	0	0
Cc1ccc2cc3cc(C(=O)NCCC(C)C)oc3nc2c1	-1	21	3	-1	0	9
Cn1nc(CC(=O)Nc2ccc(N3CCN(C(=O)OC(C)(C)C)CC3)cc2)c2ccccc2c1=O	1	84*	3	-2	0	8
CCN1C(=O)c2ccccc2S(=O)c2ccc(C(=O)N3CCCC3)cc21 (stereo not drawn)	-1	-19	12	0	-1	4
